The list is not random: actives were taken first. Their share in the collection is about 1.6%.
NOD2-RIPK2 inh – inhibitors of human NOD2-RIPK2 interaction; O43353; CHO BLA complementation NOD2-RIPK2, CCF4 ratio; inhibition, % at 4.98 µM; actives 0.38% (n = 360,000); AID 624267; in the data active = inhibition above about 21%;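 also: 0% = vehicle only and 100% = reference blocker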
Target sequence (O43353 whole entry, looked up): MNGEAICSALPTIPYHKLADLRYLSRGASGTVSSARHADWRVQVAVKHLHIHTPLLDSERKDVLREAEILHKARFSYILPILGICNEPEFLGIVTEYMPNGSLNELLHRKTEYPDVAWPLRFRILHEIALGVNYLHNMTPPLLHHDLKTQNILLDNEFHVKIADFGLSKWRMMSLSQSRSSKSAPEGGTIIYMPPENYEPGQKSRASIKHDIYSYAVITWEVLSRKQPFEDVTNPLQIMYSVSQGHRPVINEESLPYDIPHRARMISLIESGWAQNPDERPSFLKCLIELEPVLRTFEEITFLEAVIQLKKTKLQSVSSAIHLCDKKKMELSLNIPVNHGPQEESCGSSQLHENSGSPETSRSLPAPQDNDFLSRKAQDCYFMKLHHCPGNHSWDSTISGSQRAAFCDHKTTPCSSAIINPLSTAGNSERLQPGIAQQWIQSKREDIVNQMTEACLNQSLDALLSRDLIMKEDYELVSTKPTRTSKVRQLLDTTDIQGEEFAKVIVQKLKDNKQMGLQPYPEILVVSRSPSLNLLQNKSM
Beta2AR agonist – agonists of human beta-2 adrenergic receptor inducing internalization | P07550 | Am2.2-beta2AR cells, FAP receptor internalization, flow cytometry | response, % (test concentration not listed) | actives 0.43% (n = 340,000);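 active = response above a set limit, near 3 SD of response in nonfluorescent compounds, cut at about 42% in these data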
ABHD5 PLIN5 PPI – ABHD5-PLIN5 protein interaction inhibition; Q00G26+Q8WTS1; actives 0.78% (n = 360,000); Split G. princeps luciferase complementation, luminescence, 4 h; inhibition, % at 4 µM;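 active = inhibition above the mean inhibition across every tested compound plus 3 SD, cut at about 22% in these data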;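 also: 0% = DMSO only wells and the 100% control is not disclosed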
TLR9-MyD88 inh – blocks human TLR9 binding to MyD88 | inhibition, % at 4.98 µM | Q9NR96+Q99836 | actives 0.21% (n = 340,000) | CHO BLA complementation TLR9-MyD88, CCF4 FRET ratio;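 active = inhibition above the mean over all tested compounds plus 3 SD, cut at about 21% in these data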;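 also: 0% = DMSO only wells and 100% = clavulanate BLA inhibitor control wells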
TLR4-MyD88 BLA – inhibitors of human TLR4-MyD88 binding; actives 0.18% (n = 200,000); inhibition, % at 8.4 µM; HeLa CL3-4 TLR4/MyD88 BLA complementation, FRET ratio; O00206+Q99836; in the data active = inhibition above about 25%;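 also: 0% = vehicle and 100% = reference inhibitor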
Dynein cargo inh – dynein cargo transport inhibition; 3617.4 mouse cells, GR-EGFP nuclear translocation imaging; test concentration mostly 20 µM; stimulated with dexamethasone, 1 µM; active compounds read low; z-score, hits read low; actives 0.47% (n = 220,000);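 active = plate z-score of nuclear minus cytoplasmic receptor signal below a set negative limit, without overly bright fluorescence or cell loss, cut at about -3.5 in these data, passing the limit was not always enough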;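 also: z-score of nuclear minus cytoplasmic ring GR-EGFP intensity difference per well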
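Schedule: 48 h induction, then 1 h compound, then 30 min agonist, 37 °C. Buffer or medium: tetracycline-free induction medium containing charcoal-stripped FBS. Reagent: 1.0 µM final dexamethasone stimulus. Evaluation: nuclear versus cytoplasmic GR-EGFP signal, averaged per well. Signal: high-content fluorescence imaging after fixation.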
Dynein confirm – dynein cargo transport inhibition, confirmation. shares compounds with Dynein cargo inh. 3617.4 GR-EGFP nuclear translocation imaging, dexamethasone-induced. calls only at 20 µM. actives 69% (n = 1,000);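 active = inhibition of receptor movement into the nucleus at or above a set limit in both runs, with normal cell brightness and cell count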;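 also: dexamethasone at 1 µM final in well for 30 min; nuclear minus cytoplasmic GR-EGFP mean intensity difference in channel 2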
Active calls of the source: *; i = inactive; ? = inconclusive; . = no result shown; + = active, no number.

SMILES	NOD2-RIPK2 inh	Beta2AR agonist	ABHD5 PLIN5 PPI	TLR9-MyD88 inh	TLR4-MyD88 BLA	Dynein cargo inh	Dynein confirm
O=C(NC1CCCC1)C(c1ccc(F)cc1)N(Cc1ccc(Cl)cc1)C(=O)CCl (configuration not stated)	1	3	0	0	-1	-3.7*	+
CC1=C(C(=O)N2CCCCCC2)CC(CC(=O)NCCN2CCOCC2)C(=O)N1Cc1ccc(F)cc1 (configuration not stated)	-9	.	-3	.	.	.	.
O=C(NCC1CC1)c1csc([C@@H]2O[C@H](CO)[C@H](O)[C@H](O)[C@H]2O)n1	-11	.	-2	.	.	.	.
Cc1cc(C)cc(Cn2ncc(Cl)c(Cl)c2=O)c1	.	.	.	.	17	-6.1*	+
O=[N+]([O-])c1ccc(Sc2nnnn2-c2ccccc2)nc1	.	.	.	.	-3	-5.2*	+
CCCN1C/C(=C/c2ccc3c(c2)OCO3)C(=O)/C(=C/c2ccc3c(c2)OCO3)C1	-2	24	12	4	-7	-4.6*	+
COc1cc(/C=C2/C(=O)c3cccc([N+](=O)[O-])c3C2=O)c(Br)cc1O	-10	24	16	1	8	-3.5*	i
COC(=O)c1nn(-c2ccc(OC)cc2)c(=O)cc1O	1	2	-2	6	-9	-0.76	.
Cc1cc(C)c(C)c(S(=O)(=O)ON2C(=O)c3ccccc3C2=O)c1C	-8	33	-4	-4	8	-4.3*	+
COc1ccc(/C=C/C(=O)NC(=S)Nc2ccc(S(=O)(=O)Nc3cc(C)on3)cc2)cc1	-6	11	-8	10	.	.	.
CC1(c2ccc(OCC(N)=O)cc2)NC(=O)NC1=O (configuration not stated)	-13	3	10	6	.	.	.
Cc1nc([N+](=O)[O-])c(Br)n1CC(=O)c1ccc(F)cc1	6	-4	12	6	-5	-6.1*	+
CCOC(=O)c1cc2c(=O)n3cccc(C)c3nc2n(CC(C)C)c1=NC(=O)c1ccco1	3	5	-24	-3	.	-0.98	.
COCCn1c(SCC(=O)N(C)c2ccccc2)nc2c([nH]c3ccccc32)c1=O	3	-5	4	-4	.	.	.
COc1ccc(C(=O)n2nc(-c3ccco3)nc2SC)cc1OC	-8	4	0	-2	-9	-4*	i
Nc1ccc(-c2cnc3ccccc3n2)cc1	16	8	0	.	.	.	.
Cc1cc(S(=O)(=O)Nc2cc(C)c(O)c(C)c2)c(C)s1	-8	1	3	0	3	-4*	i
Cc1ccnc(SCc2cc(=O)c(OC(=O)c3cc([N+](=O)[O-])ccc3Cl)co2)n1	8	0	2	1	3	-4.7*	+
CC(=O)Nc1cccc(C(=O)/C=C/c2cccs2)c1	-6	-1	22*	-1	3	-3.7*	+
Nc1ncnc(Sc2ncccn2)c1[N+](=O)[O-]	1	22	14	-4	-5	-5.1*	?
C=CCOc1ccc(C2NC(=O)c3ccccc3O2)cc1 (configuration not stated)	5	-3	-7	-6	.	.	.
CC(OC(=O)CNC(=O)c1sc2ccccc2c1Cl)c1ccccc1 (configuration not stated)	0	4	1	5	.	.	.
C=CCSc1nnc(C)c(/C=C/Nc2ccc(Cl)cc2)n1	-3	-89	-1	.	21	-7.7	+
O=c1oc2c3c4c(cc2c(C(F)(F)F)c1CCN1CCOCC1)CCCN4CCC3	19	-27	2	15	8	-5.7*	+
O=C(NNC(=O)c1ccccc1-c1ccccc1C(=O)O)c1ccccc1	-4	3	8	-2	-17	0.9	.
SMILES	NOD2-RIPK2 inh	Beta2AR agonist	ABHD5 PLIN5 PPI	TLR9-MyD88 inh	TLR4-MyD88 BLA	Dynein cargo inh	Dynein confirm
Cc1ccccc1CS(=O)(=O)CCC(=O)NCCCN1CCN(c2ccccc2F)CC1	4	-4	2	-4	3	0.54	.
CNc1cncc(-c2cccc(OC)c2F)n1	-2	.	-4	.	.	.	.
N#C/C(=C/c1ccc(N2CCCCC2)o1)c1cccc(F)c1	4	-71	20	2	10	-4.3	i
CC1(C(=O)NS(=O)(=O)c2cccc(Cl)c2)CCN1C(=O)CCc1ccccc1 (configuration not stated)	-3	.	-3	.	.	.	.
CCc1nc2ccc(C(=O)NCCc3ccccn3)cn2c1N(C)Cc1cccs1	6	.	-3	.	.	.	.
Cc1ccc(N2C(=O)c3cccc4c(N)ccc(c34)C2=O)c2cccnc12	13	-36	-2	15	.	-5.4*	?
O=C(c1ccc(Cl)cc1)c1c[nH]c(C(=O)C(Cl)(Cl)Cl)c1	8	35	0	5	-3	-3.7*	+
CCCc1[nH][nH]c(=O)c1C(c1cccc(Cl)c1)C(C#N)C#N (configuration not stated)	7	10	-2	8	2	1.1	.
OC(CNCCc1ccc(C(F)(F)F)cc1)COc1ccc2ccccc2c1 (configuration not stated)	8	11	-12	-1	-9	-4.8*	i
CCOC(=S)SCC(=O)Nc1ncc(C)s1	5	-4	2	5	.	-4.1*	i
N=c1oc2c3c4c(cc2cc1C(=O)Nc1ccccc1)CCCN4CCC3	-7	-17	7	7	2	-4.6*	+
CCCCc1ccc(C2C3=C(CC(C)(C)CC3=O)NC3=C2C(=O)c2ccccc23)cc1 (configuration not stated)	-6	25	4	0	11	-0.16	.
COC(CN(C(=O)CCl)C(C(=O)NC1CCCC(C)C1C)c1ccc(C)cc1)OC (configuration not stated)	-2	8	-3	-6	17	-4.3*	+
CC(C)(c1ccccc1)c1ccc(OCC(O)CNC2CCN(Cc3ccccc3)CC2)cc1 (configuration not stated)	14	23	4	11	-1	-5*	i
CC(C)OC(=O)CSc1nnc(-c2cnccn2)n1Cc1ccco1	-14	5	-5	-4	8	1.3	.
CCOC(=O)C1=C(CSc2nc(-c3ccncc3)ccc2C#N)OC(N)=C(C#N)C1c1ccc(OC)cc1 (configuration not stated)	11	-6	3	8	-4	-5.8	i
COc1cccc(C(NC(C)=O)c2nc(-c3ccoc3)cs2)c1 (configuration not stated)	-3	.	10	.	.	.	.
CCOC(=O)c1c(-c2ccc(C)o2)csc1NC(=S)NC(=O)N(C)C	8	3	12	-1	2	-3.8*	i

High-throughput results as filed in PubChem.
